Experimental data: ChEMBL document CHEMBL3797026, “Caatinga plants: Natural and semi-synthetic compounds potentially active against Trichomonas vaginalis” (Bioorg Med Chem Lett, 2016)
Values after ≈ are worked out from the molar mass of the structure shown. Active and inactive are the calls of the source. The rule behind the calls is not given here.

Assays:
[1] = system: Trichomonas vaginalis; assay: Antitrichomonal activity against metronidazole-sensitive Trichomonas vaginalis ATCC 30236 clinical isolate trophozoites assessed as parasite viability at 100 uM after 24 hrs by trypan blue dye based hemocytometry; format: functional
How it was run: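 Single-concentration screen at 100 µM with trophozoites at 1.0 × 10^5/mL. Incubation was 24 h at 37 °C in 5.0% CO2, with a 0.62% DMSO vehicle control and 100 µM metronidazole as positive control. Viable parasites were counted by hemocytometer using motility, normal morphology and 0.2% trypan blue exclusion, and reported as % of untreated. Three experiments were run in triplicate.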

[2] = system: Trichomonas vaginalis; assay: Antitrichomonal activity against metronidazole-resistant Trichomonas vaginalis TV-LACM2R clinical isolate trophozoites assessed as reduction in parasite viability at 12.5 uM after 24 hrs by trypan blue dye based hemocytometry in presence of metronidazole; format: functional, organism-based
How it was run: (§1)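 Trophozoites at 1.0 × 10^5/mL were incubated 24 h at 37 °C in 5.0% CO2. Viable parasites were counted by hemocytometer, judged by motility, normal morphology and exclusion of 0.2% trypan blue. Viability is expressed as a percentage of untreated parasites. Three independent parasite suspensions were each run in triplicate, reported as mean ± SD.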

[3] = Selectivity index, ratio of CC50 for african green monkey Vero cells to IC50 for metronidazole-sensitive Trichomonas vaginalis ATCC 30236 clinical isolate trophozoites after 48 hrs; format: functional
How it was run: (§2)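 Selectivity index calculated as CC50 in the mammalian line (MTT, 24 or 48 h exposure) divided by the anti-T. vaginalis IC50.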

[4] = Cytotoxicity against african green monkey Vero cells assessed as reduction in cell viability after 24 hrs by MTT assay; format: cell-based; conditions: chlorocebus sabaeus
[5] = Cytotoxicity against HMVII cells assessed as reduction in cell viability at 50 uM after 24 hrs by MTT assay; format: cell-based; conditions: human, hmv-2, 24 h
How it was run: (§3)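 MTT assay: cells were grown in DMEM with 10% FBS at 37 °C in 5% CO2 and seeded at 3.0 × 10^4 or 1.0 × 10^4 cells/well overnight. Medium was replaced with fresh medium with or without 50 µM, with 0.2% Triton X-100 as positive control, for 24 or 48 h. MTT (0.5 mg/mL) was added for 1 h, formazan was dissolved in DMSO and read at 570 nm. Triplicates.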

[6] = system: Trichomonas vaginalis; assay: Antitrichomonal activity against metronidazole-sensitive Trichomonas vaginalis ATCC 30236 clinical isolate trophozoites assessed as appearance of flagella at 50 uM after 2 hrs by scanning electron microscopic analysis; format: functional, organism-based
How it was run: (§4)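 Scanning EM: trophozoites (1.0 × 10^5/mL) were treated or not with 50 µM. They were fixed in 2.5% glutaraldehyde in 0.1 M sodium cacodylate pH 7.2, post-fixed in 1.0% OsO4 in the same buffer, and dehydrated in acetone. Untreated trophozoites served as control.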

[7] = system: Trichomonas vaginalis; assay: Antitrichomonal activity against metronidazole-sensitive Trichomonas vaginalis ATCC 30236 clinical isolate trophozoites assessed as rounded parasite at 50 uM after 2 hrs by scanning electron microscopic analysis; format: functional, organism-based; how it was run: as §4
[8] = system: Trichomonas vaginalis; assay: Antitrichomonal activity against metronidazole-sensitive Trichomonas vaginalis ATCC 30236 clinical isolate trophozoites assessed as parasite shape disruption at 50 uM after 2 hrs by scanning electron microscopy; format: functional, organism-based; how it was run: as §4
[9] = system: Trichomonas vaginalis; assay: Antitrichomonal activity against metronidazole-sensitive Trichomonas vaginalis ATCC 30236 clinical isolate trophozoites assessed as inhibition of parasite growth at 50 uM after 12 to 24 hrs by hemocytometry; format: functional, organism-based
How it was run: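 Kinetic growth curve: trophozoites (1.0 × 10^5/mL) were incubated with or without 50 µM for 2, 4, 6, 12, 24, 48, 72 and 96 h. Parasites were counted by hemocytometer and expressed as trophozoites/mL relative to untreated controls.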

[10] = system: Trichomonas vaginalis; assay: Antitrichomonal activity against metronidazole-sensitive Trichomonas vaginalis ATCC 30236 clinical isolate trophozoites assessed as parasite viability after 24 hrs by trypan blue dye based hemocytometry; format: functional, organism-based; conditions: ATCC 30236, 24 h
How it was run: (§5)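 Trophozoites (1.0 × 10^5/mL) were cultured in TYM and exposed to a dilution series from 100 to 0.78 µM for 24 h. Viable counts were taken by hemocytometer with 0.2% trypan blue exclusion and compared with untreated parasites. To confirm the MIC, parasites were transferred to fresh TYM medium. Triplicates were run with three independent cultures.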

[11] = Selectivity index, ratio of CC50 for african green monkey Vero cells to IC50 for metronidazole-sensitive Trichomonas vaginalis ATCC 30236 clinical isolate trophozoites after 24 hrs; format: functional; how it was run: as §2
[12] = Cytotoxicity against HMVII cells assessed as reduction in cell viability after 48 hrs by MTT assay; format: cell-based, HMV-2; conditions: human
[13] = system: HeLa; assay: Cytotoxicity against human HeLa cells assessed as reduction in cell viability at 50 uM after 24 hrs by MTT assay; format: cell-based; how it was run: as §3
[14] = Cytotoxicity against HMVII cells assessed as reduction in cell viability at 50 uM after 48 hrs by MTT assay; format: cell-based; conditions: human, hmv-2, 48 h; how it was run: as §3
[15] = system: Trichomonas vaginalis; assay: Antitrichomonal activity against metronidazole-sensitive Trichomonas vaginalis ATCC 30236 clinical isolate trophozoites assessed as undulating membrane at 50 uM after 2 hrs by scanning electron microscopic analysis; format: functional, organism-based; how it was run: as §4
[16] = Cytotoxicity against african green monkey Vero cells assessed as reduction in cell viability after 48 hrs by MTT assay; format: cell-based; conditions: chlorocebus sabaeus
[17] = system: HeLa; assay: Cytotoxicity against human HeLa cells assessed as reduction in cell viability at 50 uM after 48 hrs by MTT assay; format: cell-based; how it was run: as §3
[18] = system: Trichomonas vaginalis; assay: Antitrichomonal activity against metronidazole-sensitive Trichomonas vaginalis ATCC 30236 clinical isolate trophozoites assessed as membrane projections and holes at 50 uM after 2 hrs by scanning microscopic analysis; format: functional, organism-based; how it was run: as §4
[19] = system: Trichomonas vaginalis; assay: Antitrichomonal activity against metronidazole-resistant Trichomonas vaginalis TV-LACM2R clinical isolate trophozoites assessed as reduction in parasite viability at 12.5 uM after 24 hrs by trypan blue dye based hemocytometry; format: functional, organism-based; how it was run: as §1
[20] = system: Trichomonas vaginalis; assay: Antitrichomonal activity against metronidazole-sensitive Trichomonas vaginalis ATCC 30236 clinical isolate trophozoites assessed as parasite viability after 2 to 12 hrs by FDA/PI dye staining based flow cytometry; format: functional, organism-based
How it was run: (§6)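 Flow cytometry: parasites were exposed or not to 50 µM for 0, 2, 4, 6 and 12 h, then co-stained with FDA and PI (10 µg/mL each) for 20 min. FDA-retaining cells with intact membranes were scored viable and PI-positive cells nonviable. Three parasite suspensions were tested in triplicate.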

[21] = Selectivity index, ratio of CC50 for HMVII cells to IC50 for metronidazole-sensitive Trichomonas vaginalis ATCC 30236 clinical isolate trophozoites after 24 hrs; format: functional; how it was run: as §2
[22] = system: Trichomonas vaginalis; assay: Antitrichomonal activity against metronidazole-sensitive Trichomonas vaginalis ATCC 30236 clinical isolate trophozoites assessed as reduction of parasite viability after 2 hrs by FDA/PI dye staining based flow cytometry relative to control; format: functional; how it was run: as §6
[23] = Cytotoxicity against HMVII cells assessed as reduction in cell viability after 24 hrs by MTT assay; format: cell-based, HMV-2; conditions: human
[24] = system: Trichomonas vaginalis; assay: Antitrichomonal activity against metronidazole-sensitive Trichomonas vaginalis ATCC 30236 clinical isolate trophozoites assessed as decrease in parasite viability at 50 to 100 uM after 24 hrs by trypan blue dye based hemocytometry; format: functional, organism-based; how it was run: as §5
[25] = Selectivity index, ratio of CC50 for HMVII cells to IC50 for metronidazole-sensitive Trichomonas vaginalis ATCC 30236 clinical isolate trophozoites after 48 hrs; format: functional; how it was run: as §2
[26] = system: Vero; assay: Cytotoxicity against african green monkey Vero cells assessed as reduction in cell viability at 50 uM after 24 to 48 hrs by MTT assay; format: cell-based; conditions: chlorocebus sabaeus; how it was run: as §3
[27] = system: Trichomonas vaginalis; assay: Antitrichomonal activity against metronidazole-resistant Trichomonas vaginalis TV-LACM2R clinical isolate trophozoites; format: functional
[28] = system: Trichomonas vaginalis; assay: Antitrichomonal activity against metronidazole-resistant Trichomonas vaginalis TV-LACM2R clinical isolate trophozoites assessed as reduction in parasite viability at 15 uM after 24 hrs by trypan blue dye based hemocytometry; format: functional; how it was run: as §1

For `CC(=O)O[C@H]1CC[C@]2(C)[C@H]3CC=C4[C@@H]5[C@@H](C)[C@H](C)CC[C@]5(C)CC[C@@]4(C)[C@]3(C)CC[C@H]2C1(C)C`, the Activity [1] was 56.4%.

For `C[C@H]1[C@H](C)CC[C@]2(C(=O)O)CC[C@]3(C)C(=CC[C@@H]4[C@@]5(C)CC[C@H](O)C(C)(C)[C@@H]5CC[C@]43C)[C@H]12` [URSOLIC ACID], the Activity [2] was “Active”, the “Ratio CC50/IC50” value [3] was 1.02 and the CC50 at 24 h [4] was 31.9 µM. The Activity [5] was 60%, the Activity [6] was “Active” and the Activity [7] was “Active”. For the same molecule, the Activity [8] was “Active”, the “growth inhibition (GI)” value [9] was “Active” and the IC50 [10] was 35.3 µM. The MIC [10] was 50 µM (≈ 22.8 µg/mL), the “Ratio CC50/IC50” value [11] was 0.9 and the CC50 at 48 h [12] was 69.5 µM. The Activity [13] was 50%, the Activity [14] was 90% and the Activity [15] was “Active”. The CC50 at 48 h [16] was 35.9 µM, the Activity [17] was 90% and the Activity [18] was “Active”. The Activity [19] was “Active”, the Activity [20] was “Active” and the “Ratio CC50/IC50” value [21] was 4.13. The Activity [22] was 98%, the Activity [1] was 0% and the CC50 at 24 h [23] was 146 µM. The Activity [24] was “Active”, the “Ratio CC50/IC50” value [25] was 1.97 and the Activity [26] was 30%.

Molecule `C=C(C)[C@@H]1CC[C@]2(C)CC[C@]3(C)[C@H](CC[C@@H]4[C@@]5(C)CC[C@H](OC(C)=O)C(C)(C)[C@@H]5CC[C@]43C)[C@@H]12` [LUPENYL ACETATE] has an Activity [1] of 59.8%.

`C=C(C)[C@@H]1CC[C@]2(C)CC[C@]3(C)[C@H](CC[C@@H]4[C@@]5(C)CC[C@H](OC(=O)CCCCC)C(C)(C)[C@@H]5CC[C@]43C)[C@@H]12` gave an Activity [1] of 71.4%.

In the case of `CCCCCC(=O)O[C@H]1CC[C@]2(C)[C@H]3CC=C4[C@@H]5[C@@H](C)[C@H](C)CC[C@]5(C)CC[C@@]4(C)[C@]3(C)CC[C@H]2C1(C)C`, the Activity [1] is reported as 56.2%.

Molecule `CC1(C)CC[C@]2(C)CC[C@]3(C)C(=CC[C@@H]4[C@@]5(C)CC[C@H](O)C(C)(C)[C@@H]5CC[C@]43C)[C@@H]2C1` [beta-AMYRIN] has an Activity [1] of 84.3%.

Work on `CC(=O)O[C@H]1CC[C@]2(C)[C@H]3CC=C4[C@@H]5CC(C)(C)CC[C@]5(C)CC[C@@]4(C)[C@]3(C)CC[C@H]2C1(C)C` [beta-AMYRIN ACETATE] yielded an Activity [1] of 54.5%.

`CC1(C)CC[C@]2(C(=O)O)CC[C@]3(C)C(=CC[C@@H]4[C@@]5(C)CC[C@H](O)C(C)(C)[C@@H]5CC[C@]43C)[C@@H]2C1` [OLEANOLIC_ACID] showed an Activity [1] of 78.3%.

`CCCCCC(=O)O[C@H]1CC[C@]2(C)[C@H]3CC=C4[C@@H]5CC(C)(C)CC[C@]5(C)CC[C@@]4(C)[C@]3(C)CC[C@H]2C1(C)C` gave an Activity [1] of 62.8%.

In the case of `C[C@H]1[C@H](C)CC[C@]2(C)CC[C@]3(C)C(=CC[C@@H]4[C@@]5(C)CC[C@H](O)C(C)(C)[C@@H]5CC[C@]43C)[C@H]12`, the Activity [1] is reported as 76.1%.

Molecule `C=C(C)[C@@H]1CC[C@]2(C)CC[C@]3(C)[C@H](CC[C@@H]4[C@@]5(C)CC[C@H](O)C(C)(C)[C@@H]5CC[C@]43C)[C@@H]12` [LUPEOL] has an Activity [1] of 117.8%.

`Cc1ncc([N+](=O)[O-])n1CCO` [METRONIDAZOLE] gave an MIC [27] of 73 µM (≈ 12.5 µg/mL), an Activity [28] of 80% and an Activity [1] of 0%.
